{"source": "paper PMC4002067", "about": "(Journal of Medicinal Chemistry, 2014)", "key": {"SIRT1 [1]": {"biological_target": "T1, SIRT1 (Homo sapiens, UniProt Q96EB6)", "T1 sequence (Q96EB6 1-747)": "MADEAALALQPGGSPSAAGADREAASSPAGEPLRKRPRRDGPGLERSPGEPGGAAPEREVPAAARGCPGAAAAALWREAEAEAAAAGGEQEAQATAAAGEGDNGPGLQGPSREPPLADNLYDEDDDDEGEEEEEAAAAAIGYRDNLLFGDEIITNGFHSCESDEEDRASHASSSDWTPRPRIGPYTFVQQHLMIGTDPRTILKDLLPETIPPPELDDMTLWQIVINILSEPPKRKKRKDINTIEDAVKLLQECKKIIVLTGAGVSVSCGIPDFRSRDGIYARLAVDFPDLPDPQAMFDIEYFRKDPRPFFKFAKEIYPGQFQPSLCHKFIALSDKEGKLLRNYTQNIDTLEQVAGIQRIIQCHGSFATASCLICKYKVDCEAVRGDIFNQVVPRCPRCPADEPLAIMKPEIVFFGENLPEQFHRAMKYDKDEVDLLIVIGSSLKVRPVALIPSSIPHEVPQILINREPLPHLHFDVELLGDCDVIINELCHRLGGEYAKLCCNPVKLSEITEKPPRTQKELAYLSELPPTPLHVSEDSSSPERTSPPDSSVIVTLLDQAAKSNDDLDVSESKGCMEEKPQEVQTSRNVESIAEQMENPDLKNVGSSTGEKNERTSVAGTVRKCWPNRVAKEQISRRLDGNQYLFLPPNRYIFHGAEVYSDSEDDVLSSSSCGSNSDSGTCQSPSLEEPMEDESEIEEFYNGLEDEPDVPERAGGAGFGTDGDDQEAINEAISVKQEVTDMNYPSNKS", "assay": "SIRT-Glo enzyme inhibition assay, SIRT1", "format": "biochemical", "conditions": "for selectivity for SIRT1 (over SIRT2): from IC50 values"}, "SIRT2": {"biological_target": "T2, SIRT2 (Homo sapiens, UniProt Q8IXJ6)", "T2 sequence (Q8IXJ6 1-389)": "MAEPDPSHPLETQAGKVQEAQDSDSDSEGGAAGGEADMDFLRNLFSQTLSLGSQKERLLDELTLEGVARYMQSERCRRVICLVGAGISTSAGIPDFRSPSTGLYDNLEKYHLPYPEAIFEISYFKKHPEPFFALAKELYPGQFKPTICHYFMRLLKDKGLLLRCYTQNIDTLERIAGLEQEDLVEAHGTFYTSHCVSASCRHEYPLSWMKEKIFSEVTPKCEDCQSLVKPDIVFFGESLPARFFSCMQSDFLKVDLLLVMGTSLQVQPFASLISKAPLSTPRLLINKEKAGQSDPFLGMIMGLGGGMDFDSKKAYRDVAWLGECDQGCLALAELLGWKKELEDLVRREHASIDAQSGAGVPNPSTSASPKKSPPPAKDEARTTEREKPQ", "assay": "SIRT-Glo enzyme inhibition assay, SIRT2", "format": "biochemical", "conditions": "50 μM compound"}, "SIRT3": {"biological_target": "T3, SIRT3 (Homo sapiens, UniProt Q9NTG7)", "T3 sequence (Q9NTG7 1-399)": "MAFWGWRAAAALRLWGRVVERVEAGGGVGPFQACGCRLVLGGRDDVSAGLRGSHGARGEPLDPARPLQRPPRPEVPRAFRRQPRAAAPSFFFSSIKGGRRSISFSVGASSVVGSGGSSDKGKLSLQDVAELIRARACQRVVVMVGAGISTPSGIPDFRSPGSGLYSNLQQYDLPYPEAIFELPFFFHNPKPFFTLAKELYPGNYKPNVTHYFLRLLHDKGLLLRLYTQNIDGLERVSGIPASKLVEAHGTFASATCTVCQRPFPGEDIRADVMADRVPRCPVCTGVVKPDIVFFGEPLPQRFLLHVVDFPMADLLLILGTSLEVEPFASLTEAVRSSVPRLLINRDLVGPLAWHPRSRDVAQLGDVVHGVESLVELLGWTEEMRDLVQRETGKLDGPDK", "assay": "SIRT-Glo enzyme inhibition assay, SIRT3", "format": "biochemical", "conditions": "50 μM compound"}, "[2]": {"conditions": "drawback stated in the introduction; cited from earlier work"}, "[3]": {"system": "lymphoma and epithelial cancer cell lines", "assay": "Cytotoxicity across lymphoma and epithelial cancer cell lines", "format": "cell-based", "conditions": "72 h, read-out: cytotoxicity IC50 range", "in_short": "(§1)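 Cells grown under standard conditions and treated in 96-well format with test compound in DMSO (final DMSO 0.25%) or DMSO control for 72 h. Viability was read as luminescence with CellTiterGlo. Assays were run in triplicate, and values are averages of two independent experiments.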"}, "[4]": {"assay": "Cytotoxicity in nontransformed B-cell lines", "format": "cell-based", "conditions": "human, nontransformed EBV-immortalized B-cell lines B1 and B2", "in_short": "as §1"}, "[5]": {"system": "SIRT2-mediated deacetylation of α-tubulin in NCI-H460 cells", "assay": "α-tubulin acetylation by Western blot", "format": "cell-based, human", "conditions": "4 h treatment"}, "SIRT1 [6]": {"biological_target": "T1, SIRT1", "assay": "Saturation transfer difference", "format": "binding", "conditions": "1.5 μM SIRT1, 200 μM compound, naphthalene numbering"}}}
{"compound": "4-[(2-Chloro-6-hydroxy-4-methylquinolin-5-yl)methyl]-5-(4-methylphenyl)-2,3-dihydro-1H-pyrazol-3-one [compound 22]", "values": [{"measurement": "SIRT1 (% inh)", "setting": "SIRT1 [1]; 50 μM compound", "value": 27, "unit": "%"}, {"measurement": "SIRT2 (% inh)", "setting": "SIRT2", "value": 24, "unit": "%"}, {"measurement": "SIRT3 (% inh)", "setting": "SIRT3", "value": 32, "unit": "%"}]}
{"compound": "O=c1[nH]c(=S)[nH]c(-c2ccccc2)c1Cc1c(O)ccc2ccccc12", "note": "[compound 1, 5-[(2-hydroxy-1-naphthyl)methyl]-6-phenyl-2-thioxo-2,3-dihydro-4(1H)-pyrimidinone]", "values": [{"measurement": "solubility", "setting": "[2]", "value": "poor solubility"}]}
{"compound": "CC(C)c1ccc(-c2[nH][nH]c(=O)c2Cc2c(O)ccc3nc(Cl)ccc23)cc1", "note": "[compound 23, 4-[(2-Chloro-6-hydroxyquinolin-5-yl)methyl]-5-[4-(propan-2-yl)phenyl]-2,3-dihydro-1H-pyrazol-3-one]", "values": [{"measurement": "selectivity for SIRT1 (over SIRT2)", "setting": "SIRT1 [1]", "value": "> 3", "unit": "fold"}]}
{"compound": "Cc1ccc(-c2[nH]oc(=O)c2Cc2c(O)ccc3cc(Br)ccc23)cc1", "note": "[compound 24, 4-[(6-Bromo-2-hydroxynaphthalen-1-yl)methyl]-3-(4-methylphenyl)-2,5-dihydro-1,2-oxazol-5-one]", "values": [{"measurement": "selectivity for SIRT1 (over SIRT2)", "setting": "SIRT1 [1]", "value": 7.8, "unit": "fold"}, {"measurement": "IC50", "setting": "[3]", "value": "3 to 7", "unit": "µM"}, {"measurement": "IC50 at 72 h", "setting": "[4]", "value": "22 to 28", "unit": "µM"}, {"measurement": "α-tubulin acetylation", "setting": "[5]", "value": "rapid and robust dose-dependent increase in α-tubulin acetylation"}]}
{"compound": "Cc1ccc(-c2[nH][nH]c(=O)c2Cc2c(O)ccc3nc(Cl)ccc23)cc1", "note": "[compound 20, 4-[(2-Chloro-6-hydroxyquinolin-5-yl)methyl]-5-(4-methylphenyl)-2,3-dihydro-1H-pyrazol-3-one]", "values": [{"measurement": "relative STD signal intensity, C-7 proton", "setting": "SIRT1 [6]", "value": 100, "unit": "%"}]}
{"compound": "Cc1ccc(-c2[nH][nH]c(=O)c2Cc2c(O)ccc3cc(Br)ccc23)cc1", "note": "[compound 14, 4-[(6-Bromo-2-hydroxynaphthalen-1-yl)methyl]-5-(4-methylphenyl)-2,3-dihydro-1H-pyrazol-3-one]", "values": [{"measurement": "selectivity for SIRT1 (over SIRT2)", "setting": "SIRT1 [1]", "value": "greater than 5 fold"}]}
